Experiment [1] can be described thus: Inhibition of [3H]-cytisine binding to neuronal nicotinic acetylcholine receptor of rat brain. In outline:
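Test compounds run as oxalate salts. Ki values are reported as mean ± SEM of three independent experiments, each performed in triplicate.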

Experiment [2] deals with Neuronal acetylcholine receptor (Rattus norvegicus) (UniProt P04757+P09483+P12389+P12390+P12392+P43144+Q9JLB5+P12391+P43143+P20420+Q05941). Briefly: Percent Inhibition of [3H]cytisine binding at neuronal nicotinic acetylcholine receptor in rat brain at 100 uM. The format is tissue-based.

Each structure is given as a SMILES string.

As for `Cc1cc([C@@H]2CCC3CCC2N3)on1` (some centres not stated), the Ki (in general, a dissociation constant, usually derived from enzyme kinetics or from competition with a known ligand) in experiment [1] was 26000 nM.

Consider `Cc1cc(C2CC3CCC(C2)N3)on1` (stereo in doubt; 15a), for which, in experiment [1], the affinity, expressed as Ki, was 18000 nM.

In experiment [1], `Cc1cc(C2CC[C@H]3CCC2N3C)on1` (some centres not stated) showed a Ki of 1470 nM.

For `Cc1cc(C2CC3CCC(C2)N3)on1` (stereo in doubt; 15b), the affinity in experiment [1] corresponds to a Ki of 148 nM.

Turning to `Cc1cc(C2CC3CCC(C2)N3C)on1` (configuration not stated), in experiment [1], the inhibition constant Ki worked out at 194 nM. For the same compound, in experiment [2], the inhibition (commonly the share of the control response that was lost under treatment) came out at 40%.

In experiment [1], `Clc1ccc(C2CC3CC[C@@H]2N3)cn1` (some centres not stated) showed a Ki of 0.79 nM.

In experiment [1], `Clc1ccc([C@H]2CCC3CCC2N3)cn1` (some centres not stated) gave a Ki of 1.04 nM.

Compound `Cc1cc(C2=CC3CCC(C2)N3C)on1` (configuration not stated) showed a Ki in experiment [1] of 720 nM.

Take `Cc1cc(C2=CC3CCC(C2)N3)on1` (configuration not stated): in experiment [1], the affinity, expressed as Ki, was 320 nM.

With `Cc1cc(C2CCC3CC[C@@H]2N3)on1` (some centres not stated), in experiment [1], the Ki worked out at 3 nM.

For the compound `CN1CCC[C@H]1c1ccccc1`, the Ki in experiment [1] was found to be 8 nM.

The values above are taken from ChEMBL document CHEMBL1147501, “Synthesis and nicotinic acetylcholine receptor binding affinities of 2- and 3-isoxazolyl-8-azabicyclo[3.2.1]octanes” (Bioorg Med Chem Lett, 2004).
